Measurements of several laboratories.
Each line is one published result; the experiments were not run side by side.
JAK2 JH1: Tyrosine-protein kinase JAK2, JH1 (JAK2, Homo sapiens, UniProt O60674)
JAK2: Tyrosine-protein kinase JAK2 (JAK2, Homo sapiens, UniProt O60674)

| Compound | target | read-out | mode | method | tested at | measurement | result |
| --- | --- | --- | --- | --- | --- | --- | --- |
| CC(=O)Nc1c(C(C)=O)c(=O)n(C)c2nc(-c3ccc(Cl)cc3Cl)c(-c3ccc(Cl)cc3)cc12 | JAK2 JH1 | cell-free assay |  | competition with immobilised ligand | 1 µM | remaining binding | 100% |
| COc1cc2ncnc(Nc3ccc(Oc4ccccc4)cc3C)c2cc1OC | JAK2 JH1 | enzyme activity | inhibitor |  | 1 µM | inhibition | -6% |
| FC(F)(F)Oc1cccc(-c2cnc3ccc(-c4ccncc4)nn23)c1 | JAK2 | enzyme activity | inhibitor | radiometric | 1 µM | activity vs control | 74% |
| CS(=O)(=O)N1CCCC(NC(=O)[C@H](CCC2CCCCC2)NC(=O)c2ccc(CNc3ncnc4c3nnn4-c3ccccc3)cc2)C1 (stereo partly drawn) | JAK2 JH1 | cell-free assay |  | competition with immobilised ligand | 0.1 µM | remaining binding | 100% |
| CC/C(=N\NC(=O)NCc1cccc(O)c1)c1ccc(O)c(C)c1O | JAK2 | enzyme activity | inhibitor |  | 0.1 µM | inhibition | 1% |
| CN(c1nccc(-c2cnn3ncccc23)n1)C1CC1 | JAK2 JH1 | cell-free assay |  |  | 1 µM | remaining signal | 100% |
| C=CC(=O)Nc1cc(Nc2nccc(Nc3cc(Cl)c(F)cc3C(C)(C)O)n2)c(OC)cc1N1CC[C@@H](N(C)C)C1 | JAK2 | enzyme activity | inhibitor |  | 1 µM | inhibition | 2% |
| Cc1nn(CC(F)(F)F)cc1Nc1ncc(C2CC2)c(NCc2ccc(S(N)(=O)=O)cc2)n1 | JAK2 | enzyme activity | inhibitor | radiometric | 1 µM | remaining activity | 100% |
| O=C1NC(=O)c2cc(Nc3ccc(F)cc3)c(Nc3ccc(F)cc3)cc21 | JAK2 | cell-free assay |  |  | 0.5 µM | remaining signal | 94.6% |
| O=C1CCc2cc(Nc3cc(OC4CCOCC4)c([N+](=O)[O-])cc3Cl)ccc2N1 | JAK2 JH1 | cell-free assay |  | competition with immobilised ligand | 1 µM | remaining binding | 100% |
| Cc1nn(CC(F)(F)F)cc1Nc1ncc(C2CC2)c(NCCc2c[nH]cn2)n1 | JAK2 | enzyme activity | inhibitor | radiometric | 1 µM | remaining activity | 123% |
| CCN(CC)CCNC(=O)c1c(C)[nH]c(/C=C2\C(=O)Nc3ccc(F)cc32)c1C | JAK2 | cell-free assay |  |  | 0.5 µM | remaining signal | 88.8% |
| CO[C@@H](C)c1c(Nc2ccc([C@@H](N(C)C(=O)C3CCS(=O)(=O)CC3)C(F)(F)F)cc2)cnc2cc(Cl)nn12 | JAK2 JH1 | cell-free assay |  | competition with immobilised ligand | 1 µM | remaining binding | 98% |
| Cc1ccc(Nc2nccc(N(C)c3ccc4c(C)n(C)nc4c3)n2)cc1S(N)(=O)=O | JAK2 | enzyme activity | inhibitor |  | 10 µM | inhibition | 36% |
| CS(=O)(=O)Nc1cccc(-c2csc(NC(=O)CSc3nc4nccnc4c(=O)n3CCc3ccccc3)n2)c1 | JAK2 | enzyme activity | inhibitor |  | 10 µM | inhibition | -7% |
| FC(F)c1nc2ccccc2n1-c1nc(N2CCOCC2)nc(N2CCOCC2)n1 | JAK2 | enzyme activity | inhibitor |  | 10 µM | remaining activity | 79% |
| NS(=O)(=O)c1cc(NC(=O)Cc2ccccc2)ccc1Oc1cccc(Cl)c1 | JAK2 JH1 | cell-free assay |  | competition with immobilised ligand | 1 µM | remaining binding | 73% |
| c1cc(CN2CCOCC2)cc(Nc2ncc(C3CC3)c(NCCc3c[nH]cn3)n2)c1 | JAK2 | enzyme activity | inhibitor | radiometric | 1 µM | remaining activity | 82% |
